Data from ChEMBL document CHEMBL1153868, “Novel 8-deaza-5,6,7,8-tetrahydroaminopterin derivatives as dihydrofolate inhibitor: design, synthesis and antifolate activity” (Eur J Med Chem, 2009).

How the values were obtained:
Bel-7402 = test: Cytotoxicity against human Bel7402 cells after 48 hrs; assay type: functional, cell-based; settings: Bel-7402, 48 h
In short: (§1)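 Exponentially growing cells maintained in supplemented RPMI-1640 medium. Exposed to a range of compound concentrations for 48 h. Growth inhibition measured by MTT and SRB assays. IC50 reported as the mean of three independent experiments.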

HeLa = test: Cytotoxicity against human HeLa cells after 48 hrs; assay type: functional, cell-based; in short: as §1
BGC-823 = test: Cytotoxicity against human BGC823 cells after 48 hrs; assay type: functional, cell-based; settings: BGC-823, 48 h; in short: as §1
HL-60 = test: Cytotoxicity against human HL60 cells after 48 hrs; assay type: functional, cell-based; settings: HL-60, 48 h; in short: as §1
Dihydrofolate reductase = molecular target: T1, Dihydrofolate reductase (Homo sapiens, UniProt P00374); test: Inhibition of human recombinant DHFR by spectrophotometry
T1 sequence (P00374 whole entry): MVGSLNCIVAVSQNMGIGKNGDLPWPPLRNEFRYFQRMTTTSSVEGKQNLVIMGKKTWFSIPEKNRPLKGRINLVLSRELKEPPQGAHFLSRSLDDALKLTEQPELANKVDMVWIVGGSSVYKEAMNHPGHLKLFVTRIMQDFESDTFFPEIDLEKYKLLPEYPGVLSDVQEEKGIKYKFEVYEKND

Row | Structure (SMILES) | IC50 (Bel-7402) [µM] | IC50 (HeLa) [µM] | IC50 (BGC-823) [µM] | IC50 (HL-60) [µM] | IC50 (Dihydrofolate reductase) [µM]
1 | C=CCN1c2c(N)nc(N)nc2CCC1CNc1ccc(C(=O)NC(CCC(=O)O)C(=O)O)cc1Br (centres undefined) | 1.2 | 0.9 | 6.59 | 0.57 | 2.37
2 | C=CCN1c2c(N)nc(N)nc2CCC1CNc1ccc(C(=O)NC(CCC(=O)O)C(=O)O)cc1 (centres undefined) | 42.2 | 7.85 | 5.2 | 0.7 | 1.41
3 | C=CCN(CC1CCc2nc(N)nc(N)c2N1CC=C)c1ccc(C(=O)NC(CCC(=O)O)C(=O)O)cc1 (centres undefined) | 7.1 | 21.7 | 2.43 | 1.42 | 2.15
4 | Nc1nc(N)c2c(n1)CCC(CNc1ccc(C(=O)NC(CCC(=O)O)C(=O)O)cc1Br)N2CC(Br)CBr (centres undefined) | 257 | 19.4 | 22.6 | 48.8 | 9.34
5 | CN(Cc1cnc2nc(N)nc(N)c2n1)c1ccc(C(=O)N[C@@H](CCC(=O)O)C(=O)O)cc1 [METHOTREXATE] | 82.3 | 0.1 | 0.11 | 0.21 | 
6 | Nc1nc(N)c2c(n1)CCC(CNc1ccc(C(=O)NC(CCC(=O)O)C(=O)O)cc1)N2 (centres undefined) | 87.9 | 0.96 | 0.44 | 0.9 | 0.56
